From PubChem BioAssay
N-glyco inh: N-linked glycosylation inhibition | D54 ERlucT glycosylation luciferase reporter, 24 h; percent of 100 nM tunicamycin response | reporter increase, % at 12.5 µM | 360,000 tested, 0.23% active | AID 588692;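 active means mean luciferase reporter signal, scaled so untreated is 0 and the glycosylation-blocking control 100, at or above a set limit in every replicate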;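 further: luciferase carries N-glycosylation sites so blocking glycosylation raises the light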
Env fusion inh: inhibitors of HIV Env-mediated cell fusion. inhibition, % at 12.3 µM. 360,000 tested, 1.1% active. HeLa-JRFL Env/CEM21 cell fusion, luciferase;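 active means mean replicate inhibition score of at least 50 and every replicate individually at or above 50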
Rtt109 HAT inh: inhibitors of Candida albicans Rtt109/Vps75 histone acetyltransferase. Q5AAJ8. purified Rtt109/Vps75, ThioGlo CoA-SH fluorescence, 4 h. inhibition, % at 34.9 µM. 330,000 tested, 0.16% active. AID 540336;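 active means inhibition of at least 50% in every replicate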
Target sequence (Q5AAJ8 whole entry, looked up): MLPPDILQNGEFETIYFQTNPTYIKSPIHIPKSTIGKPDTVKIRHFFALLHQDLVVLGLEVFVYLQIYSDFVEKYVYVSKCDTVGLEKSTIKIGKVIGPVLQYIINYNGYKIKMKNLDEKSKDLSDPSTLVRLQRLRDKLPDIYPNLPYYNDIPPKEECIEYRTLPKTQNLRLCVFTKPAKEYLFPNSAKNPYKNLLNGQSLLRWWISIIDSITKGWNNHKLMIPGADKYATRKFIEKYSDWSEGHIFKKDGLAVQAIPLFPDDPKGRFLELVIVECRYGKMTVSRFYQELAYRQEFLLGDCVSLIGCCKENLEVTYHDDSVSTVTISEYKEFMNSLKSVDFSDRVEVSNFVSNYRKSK
PfHsp90 yeast 2: reduces growth (ATP signal) of yeast expressing P. falciparum Hsp90 | inhibition, % at 9.4 µM | S. cerevisiae expressing PfHsp90, BacTiter-Glo ATP, 48 h; yeast lacking PDR1 and PDR3 efflux regulators | 310,000 tested, 0.32% active | AID 504621;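 active means every replicate shows inhibition above about 80%, whatever the replicate mean, limit read from the data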
Arr AP2 block: inhibitors of human beta-arrestin and AP2 interaction | 340,000 tested, 0.31% active | FITC-arrestin peptide / GST-AP2 beads, flow cytometry; AP2 beta2 appendage carries R879A mutation | inhibition, % at 10 µM;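 active means inhibition above a set limit, near 3 SD of compounds lacking own fluorescence, cut at about 54% in these data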
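test system = AP2 appendage R879A on GSH beads | buffer or medium = PBS plus Tween 20 (0.05%) and BSA (0.1%) | incubation = 12 min plus 1 h, RT | detection = bead flow cytometry, FITC channel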
PAX8 inh HTS: inhibitors of PAX8 transcriptional activity in RMG-I cells. RMG-I TPO-luciferase reporter, SteadyGlo, 24 h. inhibition, % at 12.6 µM. 360,000 tested, 1.2% active. AID 652154;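 active means mean replicate inhibition at least 60% with every replicate also reaching 60%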;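 further: luciferase light reporting Pax8 driven TPO promoter activity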
Of the large screens only hits and unclear results are named; the others gave an inactive call; ! = a repeat was not active. Shown are actives, neighbours in structure and some others; about 2.3% of the full set was active somewhere.

CC(=O)Nc1ccc(NC(=O)c2ccc([N+](=O)[O-])cc2Cl)cc1	none
Cc1ccc(-n2nnnc2-c2cnn(-c3ccc(F)cc3)c2C(F)(F)F)cc1	Env fusion inh 96 (no result: Rtt109 HAT inh)
O=C(C[C@@H]1CC[C@H]2[C@@H](COC[C@H](O)CN2Cc2ccc(Oc3ccccc3)cc2)O1)Nc1nccs1	PAX8 inh HTS 66 (no result: N-glyco inh, Rtt109 HAT inh, PfHsp90 yeast 2, Arr AP2 block)
Cc1nc2ccc(-c3nc4ccc(N)cc4[nH]3)cc2[nH]1	PAX8 inh HTS 69
CCN1/C(=C/C=C/c2oc3ccc(-c4ccccc4)cc3[n+]2CC)Oc2ccc(-c3ccccc3)cc21	Env fusion inh 76.8, PAX8 inh HTS 97.7
O=c1[nH]c(SCCOc2ccccc2)nc2ccccc12	none (no result: PAX8 inh HTS)
C[C@@H]1CCCCO[C@@H](CN(C)C(=O)Nc2ccc(F)cc2)[C@H](C)CN([C@H](C)CO)C(=O)c2cc(NC(=O)NC3CCCCC3)ccc2O1	none (no result: N-glyco inh, Rtt109 HAT inh, PfHsp90 yeast 2, Arr AP2 block)
Cc1ccccc1-c1nc(-c2ccccn2)no1	PAX8 inh HTS 73
Cc1ccccc1S(=O)(=O)N1C[C@@H]2N[C@H](C1)C2c1ccc(-c2cccc(C#N)c2)cc1 (stereo partly drawn)	PAX8 inh HTS 94! (no result: N-glyco inh, Env fusion inh, Rtt109 HAT inh, PfHsp90 yeast 2, Arr AP2 block)
Cc1noc(C)c1NC(=O)NCC[C@@H]1CC[C@H](NC(=O)c2ccccc2)[C@H](CO)O1	none (no result: N-glyco inh, Rtt109 HAT inh, PfHsp90 yeast 2, Arr AP2 block)
COc1cc(NC(=O)c2cc3ccccc3cc2O)c(OC)cc1Cl	PAX8 inh HTS 72.0
C=C(C)COc1ccc(-c2[nH]ncc2Oc2cccc(OC)c2)c(O)c1	PfHsp90 yeast 2 110.1 (no result: Env fusion inh, PAX8 inh HTS)
CCCC(=O)Nc1ccc2c(c1)OC[C@H](C)N(C(=O)CC1CC1)C[C@@H](C)[C@H](OC)CN(C)C2=O	none (no result: N-glyco inh, Rtt109 HAT inh, PfHsp90 yeast 2, Arr AP2 block)
COc1ccc(Cl)cc1C1=NOC2(CCC2)C(=O)N1Cc1ccc(NC(C)=O)cc1	Env fusion inh 67 (no result: Rtt109 HAT inh, PfHsp90 yeast 2, Arr AP2 block)
NNc1ncnc2scc(-c3ccc(Cl)cc3)c12	none
O=C(C1CCN(S(=O)(=O)c2ccccc2)CC1)N1CCN(c2ccccc2)CC1	Env fusion inh 60.7
CC(C)n1c(NCCc2ccccc2)nc2c1c(=O)n(C)c(=O)n2C	Env fusion inh 110
O=[N+]([O-])c1ccc(N/N=C/c2sc(N3CCOCC3)nc2-c2ccccc2)c(S(=O)(=O)Nc2ccccc2Cl)c1	Env fusion inh 95
O=C(C[C@@H]1CC[C@@H](NC(=O)c2cnccn2)[C@H](CO)O1)NCc1ccccc1F	none (no result: N-glyco inh, Rtt109 HAT inh, PfHsp90 yeast 2, Arr AP2 block)
C#CCn1c(S(=O)(=O)Cc2ccc(C)cc2)nc(-c2ccccc2)c1-c1ccccc1	Env fusion inh 146
Cc1cc(C(=O)NCc2cc(C)n(C)n2)sc1-c1ccccc1	Env fusion inh 56 (no result: PAX8 inh HTS)
Cc1ccc(CNC(=O)C2CCN(S(=O)(=O)c3c(C)noc3/C=C/c3ccco3)CC2)cc1	PAX8 inh HTS 83
CC(=NNC(=O)c1cc(C)nc2ccccc12)c1ccc(N2CCOCC2)cc1	none (no result: PAX8 inh HTS)
CCNC(=O)C[C@H]1CC[C@@H]2[C@@H](COc3ccc(NC(=O)Nc4c(C)noc4C)cc3C(=O)N2C)O1	none (no result: N-glyco inh, Rtt109 HAT inh, PfHsp90 yeast 2, Arr AP2 block)
COc1ccc(-c2nc(-c3cccs3)no2)cc1	Rtt109 HAT inh 52
COc1ccc(OCCCC(=O)Nc2ccc3c(c2)OCCO3)cc1	none (no result: PAX8 inh HTS)
COc1ccccc1NC(=O)COC(=O)c1cc2ccccc2cc1O	none (no result: Env fusion inh, PfHsp90 yeast 2)
Cc1onc(-c2ccccc2)c1C(=O)N/N=C/c1ccc(Br)cc1	Env fusion inh 56
O=C(C[C@@H]1CC[C@@H](NC(=O)Nc2cc(F)ccc2F)[C@H](CO)O1)NCc1ccc2c(c1)OCO2	none (no result: N-glyco inh, Rtt109 HAT inh, PfHsp90 yeast 2, Arr AP2 block)
COc1ccc2c3c([nH]c2c1)[C@H](CO)N(C(=O)C1CCOCC1)CC31CCN(C(=O)NC(C)C)CC1	none (no result: N-glyco inh, Rtt109 HAT inh, PfHsp90 yeast 2, Arr AP2 block, PAX8 inh HTS)
c1ccc(CN(Cc2ccccc2)C(c2ccnc3ccccc23)c2nnnn2-c2ccc3c(c2)OCCO3)cc1 (stereo not drawn)	none (no result: N-glyco inh, Rtt109 HAT inh, PfHsp90 yeast 2, Arr AP2 block)
NC(=O)c1ccsc1NC(=O)c1ccc([N+](=O)[O-])o1	PAX8 inh HTS 89
O=C1OC(c2ccccc2)(c2ccc3cc(O)ccc3c2)c2ccccc21 (stereo not drawn)	PfHsp90 yeast 2 113
C[C@H]1CCCCO[C@H](CN(C)C(=O)Nc2ccccc2)[C@@H](C)CN([C@@H](C)CO)C(=O)c2cc(N(C)C)ccc2O1	none (no result: N-glyco inh, Rtt109 HAT inh, PfHsp90 yeast 2, Arr AP2 block)
CCOC(=O)Cn1c(S(=O)(=O)Cc2ccccc2Cl)nc(-c2ccccc2)c1-c1ccccc1	none (no result: Env fusion inh, PfHsp90 yeast 2, PAX8 inh HTS)
COCCN(C(=O)COC(=O)/C=C/c1nc2ccccc2s1)c1c(N)n(Cc2ccccc2)c(=O)[nH]c1=O	PAX8 inh HTS 76
